# Test results reported in ChEMBL document CHEMBL4513216, “Probing the Open Global Health Chemical Diversity Library for Multistage-Active Starting Points for Next-Generation Antimalarials” (ACS Infect Dis, 2020).
# Assay: Toxicity liver stage against HepG2, at 10uM
# Format: cell-based
# Design: test concentration 10 uM, cell line HepG2-A16-CD81EGFP
# Conditions: human, HepG2-A16-CD81EGFP cells; read-out: INHIBITION
# In short: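 Uninfected HepG2-A16-CD81EGFP cells, 3 × 10^3 per well, 1536-well, plated on prespotted compound at 10 μM final, parasite-free screening media added to match infected plates; puromycin 10 μM positive, DMSO 0.5% negative; run in parallel with 48 h PbLuc assay at 37 °C, 5% CO2; viability by CellTiter-Glo luminescence, normalized to controls.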
row,Compound,cytotoxicity at 10 µM [%]
1,CN1C[C@@H](F)[C@@H](OCc2nc3ccccc3[nH]2)C1,5.34
2,CO[C@H]1C(=O)N(C)C2(CCNCC2)[C@@H]1C(=O)Nc1ccccc1,6.17
3,CC(C)n1nnc2c(sc3nc(N4CCOCC4)c4c(c32)CCC4)c1=O,3.26
4,CC(C)CNC(=O)c1cccc(Oc2ccc3nncn3n2)c1,-1.95
5,CC(C)Cn1cc(C(=O)NC2CCS(=O)(=O)C2)c2ccccc2c1=O (stereo not given),0.724
6,c1cn2c(n1)CNCC(COCC1CC1)C2 (stereo not given),17.4
7,CN1CCN(C(=O)C[C@@H]2COC[C@H]3CN(c4ccncn4)C[C@@H]23)CC1,-134
8,O=C(CC1CC1)N[C@@H]1CN(Cc2nccs2)C[C@@H]2CCCO[C@@H]21,8.85
9,O=C(c1cccc(F)c1)N1C[C@H]2CCCC(OCc3cccnc3)[C@H]2C1 (stereo not given in full),8.21
10,CCOCC1CN(Cc2ccc3c(c2)OCO3)Cc2nccn2C1 (stereo not given),-126
11,COC(=O)CC1CCN(C(=O)c2ccc(C)cc2)CC1,4.99
12,Cc1noc([C@H]2COC[C@H]3CN(C(=O)Cc4ccc(F)cc4)C[C@H]32)n1,-21.1
13,CCCN1C(=O)c2ccccc2C1OC (stereo not given),-10.1
14,CC(C)C(NC(=O)C1CCCC1)c1cc(O)nc(-c2cccnc2)n1 (stereo not given),9.82
15,CS(=O)(=O)N1CCC(c2cnc(-c3cn[nH]c3)cn2)CC1,3.64
16,COc1ccc2c(c1)CC(C1CCOCC1)N(C(=O)c1ccnn1C)C2 (stereo not given),-0.516
17,COc1ccc(Br)cc1SCCS(C)(=O)=O,2.71
18,CN(C)CCN(CC1CCCO1)C(=O)Cc1cn2ccccc2n1 (stereo not given),-2.96
19,Cc1ccc(C(O)CN(C)Cc2cnn(C)c2)cc1C (stereo not given),-5.37
20,O=C(NCc1ccon1)Nc1cc(F)ccc1N1CCCCC1,12.7
21,CS(=O)(=O)NC1CC(=O)N(c2ccccc2Cl)C1 (stereo not given),-0.585
22,N#Cc1ccc(F)c(CN2CCCC2Cn2cncn2)c1 (stereo not given),8.21

row,Compound,cytotoxicity at 10 µM [%]
1,OCCN1CCC(CNCCOCC(F)(F)F)CC1,-0.903
2,CNC(=O)NC(=O)C(C)N1CCN(C2CCCC2)CC1 (stereo not given),-14
3,CC(C)c1ccc(O)c(C(=O)NCc2nncn2C)c1,-3
4,C=C(C)CN(CC)C(=O)Nc1ccccc1CN(C)C(C)=O,-9.6
5,CN(CC(=O)N(C)C1CC1)C1CCN(c2ccc(Cl)cc2)CC1,0.153
6,Cc1cccc(C(=O)NC(C(=O)NCc2ccc(O)nc2)C(C)C)c1 (stereo not given),-7.81
7,CCOC(=O)c1nnc2ccccc2c1N1CCOC(C)(C)C1,13.8
8,CSc1ccc(C(CC(=O)O)NC(=O)c2cc(C)on2)cc1 (stereo not given),-12.1
9,Cc1cc(C2CCCN2C(=O)NCc2cccnc2OC(C)C)on1 (stereo not given),-9.63
10,Cc1noc(C)c1CNC(=O)NCCOc1ccc(F)cc1F,0.409
11,CNC(=O)CN1CCC(NC(=O)Cn2cc(C)c3ccccc32)CC1,-4.65
12,COc1ccc(CNC(=O)Nc2ccc(=O)n(C)c2)cc1,1.92
13,Cc1cc(NCC(=O)N(C)C(C)c2cccs2)c(C(N)=O)cc1F (stereo not given),-0.99
14,COCCn1cc(NC(=O)NC(C)CCc2ccccc2)ccc1=O (stereo not given),3.4
15,Cc1cc(N2CCC(N(C)Cc3cc(=O)c(O)co3)CC2)nc(C)n1,2.34
16,Cc1noc(CNc2ccccc2C(=O)N2CCCC(O)C2)n1 (stereo not given),-3.13
17,Cc1occc1CNC(=O)C1(C)CCCN1C(=O)c1ccccc1 (stereo not given),-9.34
18,COC(=O)CCCNC(=O)N1CCc2c(F)ccc(F)c2C1,-11.2
19,CC(C)(C)Cc1noc2ncc(C(=O)N3CCC3)cc12,7.28
20,Cn1ccc(C(=O)N(CC(F)(F)F)c2cccc(Cl)c2)cc1=O,-0.0519
21,Cc1cc(F)c(S(=O)(=O)NCc2ccnc(N(C)C)n2)cc1F,-156
22,CCC(=O)N(CC)CCc1nccs1,9.66

row,Compound,cytotoxicity at 10 µM [%]
1,O=C(NC1CCCN(c2ccccc2Cl)C1)c1ccc(=O)[nH]n1 (stereo not given),-4.46
2,N#Cc1ccsc1N1CCC(Sc2ccncc2)C1=O (stereo not given),-15.7
3,CN(Cc1nnc(C2CC2)n1C)S(=O)(=O)Cc1ccccc1F,16.8
4,Cc1ccc(C(=O)N2CC(C(N)=O)O[C@H](C)C2)c(C)c1 (stereo not given in full),-0.29
5,Cc1cc(F)ccc1N1CCCC(NC(=O)CCc2ccncc2)C1 (stereo not given),8.72
6,Cc1nc(C2CCCN2CCc2cccs2)no1 (stereo not given),10.4
7,N#Cc1ccc(NC2CCN(c3ncccn3)CC2)cc1Cl,8.8
8,COC(=O)[C@H]1CCCCN1C(=O)c1cccc(-n2cccn2)c1,-8.29
9,Cc1nc(CN2C(=O)CC[C@@H]3[C@H]2CCN3C(=O)c2ccc[nH]2)cs1,-77.3
10,CC(=O)N1CCC2(CCCN(C(=O)c3ccc(Cl)c(C(F)(F)F)c3)C2)C1 (stereo not given),-81.8
11,COc1ccc2c(c1)OCC(Cc1cnccc1N)C2 (stereo not given),4.28
12,CC(C)S(=O)(=O)N1CCCC(c2nccn2Cc2cccnc2)C1 (stereo not given),3.72
13,O=C(CCN1CCCC1c1ccccn1)N1CCc2ccccc2C1 (stereo not given),2.87
14,CCCN1CC2(CCN(c3ncc(F)cn3)CC2)CC1C(=O)O (stereo not given),-1.71
15,CCc1nc(NCC2CCCN(C(=O)C3CC3)C2)c2cnn(C)c2n1 (stereo not given),1.14
16,CC1(C)CC1(C(=O)N1CC(c2cccnc2)C1)c1ccccc1F (stereo not given),-10.7
17,CCOCCNC(=O)c1cc(COc2cncc(Cl)c2)on1,7.62
18,COc1cc2c(cc1-c1nc3c(cnn3C)[nH]1)OCO2,-8.9
19,CC(C)N(C)S(=O)(=O)c1ccc2c(c1)CCN(C(=O)c1cnccn1)C2,-6.17
20,c1[nH]c(CC2CCCC2)nc1CN1CCCC2(CCOC2)C1 (stereo not given),-9.12
21,CCc1nnc(CN(C)Cc2cccc(C(=O)Nc3cnn(C)c3)c2)o1,-5.54
22,Nc1cc(-c2cccc3c2CCNC3)ncn1,-8.27

row,Compound,cytotoxicity at 10 µM [%]
1,O=C(c1ccco1)N1CCN(Cc2nc(C3CC3)no2)CC1,5.21
2,CC(C)Cc1cc(CNC(=O)C2CCCN(C(=O)N(C)C)C2)no1 (stereo not given),2.31
3,Cc1nn(C)c2nc(N3CCCCC3c3nccs3)sc12 (stereo not given),10.2
4,Cc1ccc(OC2CCN(C(=O)C(C)Cn3cccn3)CC2)cc1 (stereo not given),-2.09
5,COc1ccc(-c2nc3c([nH]2)CCNC3)c(OC)c1OC,0.786
6,c1ccc(CN2CCC(CNc3ncnc4c3CCNCC4)CC2)cc1,-4.84
7,O=C(c1ccc2cccc(F)c2n1)N1CCN(CCn2cccc2)CC1,13.5
8,Cc1cnccc1-n1nc(C(C)C)nc1CS(C)(=O)=O,0.999
9,COc1ccc(CN2CCC(O)(CN3CCCCC3)C2)c(C)c1 (stereo not given),7.5
10,Cc1noc(-c2ccc(N(C)Cc3cccnc3)nc2)n1,-1.24
11,CC1CCN(Cc2cnc(S(=O)(=O)CC3CC3)n2CC2CCCO2)CC1 (stereo not given),6.17
12,COc1ccc(CC(=O)N2CCCC(c3cc(C)[nH]n3)C2)cc1 (stereo not given),-7.69
13,Cc1ncc2c(n1)CN(Cc1nc(-c3cccs3)no1)CC2,-9.8
14,Cc1ccc(NC2CCN(C(=O)c3ccoc3C)CC2)nn1,-12.7
15,CC(=O)N1CCN(C(=O)CCCc2nnc(-c3ccccc3)o2)CC1,-12.5
16,Cc1ccc(-c2nc(CN3CCc4cnc(C)nc4C3)no2)cc1,-5.12
17,Cc1csc(N2CCN(C(=O)Cc3cccs3)CC2)n1,-23.3
18,Cc1ccccc1OCCC(=O)NC(C)c1nnc2n1CCCCC2 (stereo not given),-12.3
19,Cc1nn(C)c(C)c1NC(=O)CN1CCCC1c1c(C)nn(C)c1C (stereo not given),-6.44
20,Cc1nc(C2CCCN(C(=O)CCCn3ccnc3C)C2)no1 (stereo not given),-13.4
21,c1nc2n(n1)CC(NCc1nc(-c3ccsc3)no1)CC2 (stereo not given),-8.13
22,O=C(c1nc(=O)[nH][nH]1)N1CCCC(c2cc(C(F)(F)F)[nH]n2)C1 (stereo not given),-12.3

row,Compound,cytotoxicity at 10 µM [%]
1,Cc1cc(C)cc(C2(C(=O)N3CCCC(n4cncn4)C3)CC2)c1 (stereo not given),-3
2,CC(C)N(Cc1nc2c(cnn2C)c(=O)[nH]1)c1ccccc1,-12.6
3,CS(=O)(=O)c1ccc(CNC(=O)N2CCC(C(N)=O)C2)cc1 (stereo not given),-8.03
4,CCn1nnc2cc(C(=O)N3CCCC3Cn3cc(C)cn3)ccc21 (stereo not given),-9.8
5,Cc1ccc(-c2cc(CN3CCCC(Cn4cncn4)C3)on2)cc1 (stereo not given),-11.8
6,CCc1nc(CN2CCCN(C(=O)c3c(C)noc3C)CC2)cs1,1.74
7,O=C(C1CC=CC1)N1CCC2(CC1)CNCCO2,1.46
8,COC[C@@H]1CC[C@H]2[C@H](CCN2C(=O)c2ccncc2F)O1,-8.82
9,Fc1cccnc1O[C@H]1CN(Cc2ccoc2)[C@@H]2CCCO[C@H]12,-0.908
10,Cc1ccc(CN2CC[C@H]3[C@H]2CC(=O)N3c2ccsc2)o1,1.12
11,O=C(Nc1cccnc1)[C@H]1C[C@@H]2CCN(Cc3nccs3)C[C@@H]2O1,-68.2
12,CC(C)N1CCc2ncn(C)c2C1C(=O)N1CCOCC1 (stereo not given),10.9
13,O=C(NC1CC1)N1CC[C@H](OCC2CC2)[C@@H]1Cc1cccnc1,1.36
14,CCOCC1CN(CC2CC2)Cc2nn(CC3CC3)cc21 (stereo not given),0.748
15,Cc1cccc(CN2CCN3C[C@H](Oc4cccnc4)C[C@H]3C2)n1,6.61
16,NC(CNS(=O)(=O)Cc1cccc2cccnc12)c1ccccc1 (stereo not given),-5.39
17,CN(C)C(=O)c1cnc2n1CCN(Cc1ccc3c(c1)OCO3)C2,-69
18,CCN(CC)CCN1CCO[C@H]2[C@@H](OCc3ccncc3)CC[C@@H]21,-4.65
19,NC1CCN(C(=O)c2c(F)cccc2Br)CC1,11.4
20,COc1ccc(CN2C[C@@H]3C[C@H](C(=O)Nc4cccnc4)[C@H](C2)O3)cc1,-72.4
21,O=c1[nH]c2cn(-c3cccc(F)c3)c(=O)n2n1Cc1ccc(Cl)cc1,8.53
22,Cn1[nH]c(C2CCCN(C(=O)CO)C2)cc1=O (stereo not given),2.01
